Test results taken from ChEMBL document CHEMBL1148734, “Structure-activity relationships of phenyl-furanyl-rhodanines as inhibitors of RNA polymerase with antibacterial activity on biofilms” (J Med Chem, 2007).
Values after ≈ are worked out from the molar mass of the structure shown. Active and inactive are the calls of the source. The rule behind the calls is not given here.

What was measured:
[1] = tested on: Staphylococcus aureus; test: Antibacterial activity against Staphylococcus aureus CIP 76.25; type: functional
[2] = tested on: Clostridioides difficile; test: Antibacterial activity against Clostridium difficile DSM 1296; type: functional
[3] = tested on: CHO; test: Cytotoxicity against CHO cells; type: cell-based, Cricetulus griseus; details: chinese hamster
Outline: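 CHO cells grown in RPMI with 5% fetal calf serum, then exposed to compounds 24 h at 37 °C without serum. MTT added at 300 µg/mL final, 3 h at 37 °C dark; acidified isopropanol added, 1 h at room temperature; OD at 595 nm.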

[4] = tested on: Staphylococcus epidermidis; test: Antibacterial activity against Staphylococcus epidermidis CIP 105777; type: functional
[5] = tested on: Bacillus anthracis; test: Antibacterial activity against Bacillus anthracis 9131; type: functional
[6] = tested on: Staphylococcus epidermidis; test: Antibacterial activity against Staphylococcus epidermidis 40004; type: functional
[7] = tested on: Escherichia coli; test: Antibacterial activity against Escherichia coli tolC CGSC 5633; type: functional
[8] = tested on: Staphylococcus epidermidis; test: Antibacterial activity against Staphylococcus epidermidis 48155; type: functional
[9] = tested on: Streptococcus pneumoniae; test: Antibacterial activity against Streptococcus pneumoniae CIP 103566; type: functional
[10] = tested on: Staphylococcus aureus; test: Antibacterial activity against multidrug resistant Staphylococcus aureus 49589; type: functional
Outline: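 Broth microdilution MIC following CLSI. Compounds were predissolved in DMSO and tested as serial 2-fold dilutions at final 100 to 0.4 µg/mL. Inoculum was 5 × 10⁵ CFU/mL, and plates were read after 18 h at 37 °C.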

[11] = tested on: Escherichia coli; test: Inhibition of RNA polymerase sigma-70 transcription in Escherichia coli at 10 uM; type: functional
[12] = tested on: Staphylococcus epidermidis; test: Antibacterial activity against Staphylococcus epidermidis RP62A; type: functional
[13] = biological target: Albumin (Homo sapiens, UniProt P02768); test: Binding affinity to HSA by SPR method; type: ADME; details: isolated protein
Outline: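 SPR at 25 °C; HSA amine-coupled on CM5 chip (9000–11 000 RU). Compounds at 50 µM in PBS with 5% DMSO, 30 µL/min, duplicate 60 s injections over HSA and reference surfaces. Double referencing with buffer blanks; DMSO bulk correction from calibration curve (4.5–5.8% DMSO).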

[14] = tested on: Escherichia coli; test: Antibacterial activity against Escherichia coli tolC CGSC 5633 in presence of 1% HSA; type: functional, organism-based
[15] = Inhibition of Escherichia coli RNA polymerase sigma-70 factor
[16] = tested on: Staphylococcus epidermidis; test: Antibacterial activity against Staphylococcus epidermidis RP62A biofilms assessed as bacterial count per well at 8 times MIC after 24 hrs; type: functional
Outline: (§1)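 Biofilms from 10⁷ CFU/mL inoculum in MHB grown 24 h at 37 °C, rinsed, then exposed 24 h at 37 °C without shaking in MHB to compound at 8× MIC. Washed, DMSO-lysed, ATP bioluminescence read (luciferase/D-luciferin buffer, pH 7.25). Strain-specific luminescence-to-Log₁₀ CFU/well equations used; triplicate.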

[17] = tested on: Staphylococcus epidermidis; test: Antibacterial activity against Staphylococcus epidermidis 40004 biofilms assessed as bacterial count per well at 8 times MIC after 24 hrs; type: functional; outline: as §1
[18] = tested on: Staphylococcus epidermidis; test: Antibacterial activity against Staphylococcus epidermidis 48155 biofilms assessed as bacterial count per well at 8 times MIC after 24 hrs; type: functional; outline: as §1

Albumin, sequence (P02768 whole entry): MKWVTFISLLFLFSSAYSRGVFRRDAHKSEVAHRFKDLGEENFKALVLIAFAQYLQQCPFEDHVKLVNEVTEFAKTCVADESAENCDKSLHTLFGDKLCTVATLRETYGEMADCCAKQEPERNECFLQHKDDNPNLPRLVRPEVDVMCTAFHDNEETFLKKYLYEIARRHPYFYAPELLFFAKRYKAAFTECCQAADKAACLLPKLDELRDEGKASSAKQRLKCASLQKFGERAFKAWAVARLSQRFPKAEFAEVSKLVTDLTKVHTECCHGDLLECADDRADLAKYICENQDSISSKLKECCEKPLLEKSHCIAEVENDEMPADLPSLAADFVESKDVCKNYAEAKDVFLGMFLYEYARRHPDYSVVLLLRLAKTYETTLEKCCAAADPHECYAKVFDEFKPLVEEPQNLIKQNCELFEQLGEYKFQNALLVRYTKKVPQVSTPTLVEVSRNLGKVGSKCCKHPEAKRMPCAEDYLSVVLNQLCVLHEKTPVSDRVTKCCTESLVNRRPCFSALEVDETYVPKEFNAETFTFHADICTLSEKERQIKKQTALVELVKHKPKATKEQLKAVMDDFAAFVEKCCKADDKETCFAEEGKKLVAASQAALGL

SMILES | MIC [1] | MIC [2] | Activity [3] | MIC [4] | MIC [5] | MIC [6] | MIC [7] | MIC [8] | MIC [9] | MIC [10] | inhibition at 10 µM [11] | MIC [12] | Activity [13] | Activity [14] | IC50 [15] | log10CFU/ml [16] | log10CFU/ml [17] | log10CFU/ml [18]
C=CCN1C(=O)/C(=C/c2ccc(-c3ccc(O)cc3)o2)SC1=S | 6.25 µg/mL (≈ 18.2 µM) | 50 µg/mL (≈ 146 µM) | >= 100 ug ml-1 | 12.5 µg/mL (≈ 36.4 µM) | 6.25 µg/mL (≈ 18.2 µM) | 12.5 µg/mL (≈ 36.4 µM) | 3.13 µg/mL (≈ 9.11 µM) | 12.5 µg/mL (≈ 36.4 µM) | 25 µg/mL (≈ 72.8 µM) | 25 µg/mL (≈ 72.8 µM) | 84% | 12.5 µg/mL (≈ 36.4 µM) |  |  |  |  |  | 
C=CCN1C(=O)/C(=C/c2ccc(-c3ccc(C(=O)O)c(Cl)c3)o2)SC1=S | 50 µg/mL (≈ 123 µM) | 12.5 µg/mL (≈ 30.8 µM) | >= 100 ug ml-1 | 6.25 µg/mL (≈ 15.4 µM) | 3.13 µg/mL (≈ 7.71 µM) | 6.25 µg/mL (≈ 15.4 µM) | 25 µg/mL (≈ 61.6 µM) | 12.5 µg/mL (≈ 30.8 µM) | 12.5 µg/mL (≈ 30.8 µM) | 50 µg/mL (≈ 123 µM) | 100% | 6.25 µg/mL (≈ 15.4 µM) | Active | inactive |  |  |  | 
C=CCN1C(=O)/C(=C/c2ccc(C)o2)SC1=S |  |  |  | ≥ 100 µg/mL |  |  | ≥ 100 µg/mL |  |  |  | 3% |  |  |  | ≥ 100 µM |  |  | 
C=CCN1C(=O)/C(=C/c2cc(C)n(-c3cccc(C(=O)O)c3)c2C)SC1=S | 50 µg/mL (≈ 125 µM) | 6.25 µg/mL (≈ 15.7 µM) | >= 100 ug ml-1 | 25 µg/mL (≈ 62.7 µM) | 6.25 µg/mL (≈ 15.7 µM) | 50 µg/mL (≈ 125 µM) | 50 µg/mL (≈ 125 µM) | 25 µg/mL (≈ 62.7 µM) | 25 µg/mL (≈ 62.7 µM) | 25 µg/mL (≈ 62.7 µM) | 100% | 25 µg/mL (≈ 62.7 µM) |  |  |  | 2.8 | 2.3 | 1.8
C=CCN1C(=O)/C(=C/c2c[nH]c3c(C(=O)O)cccc23)SC1=S | 50 µg/mL (≈ 145 µM) | 25 µg/mL (≈ 72.6 µM) | >= 100 ug ml-1 | 25 µg/mL (≈ 72.6 µM) | 12.5 µg/mL (≈ 36.3 µM) | 25 µg/mL (≈ 72.6 µM) | ≥ 100 µg/mL | 25 µg/mL (≈ 72.6 µM) | 50 µg/mL (≈ 145 µM) | 50 µg/mL (≈ 145 µM) | 95% | 25 µg/mL (≈ 72.6 µM) |  |  |  |  |  | 
C=CCN1C(=O)/C(=C/c2ccc(-c3ccc(CCC(=O)O)cc3)o2)SC1=S | 25 µg/mL (≈ 62.6 µM) | 50 µg/mL (≈ 125 µM) | >= 100 ug ml-1 | 25 µg/mL (≈ 62.6 µM) | 12.5 µg/mL (≈ 31.3 µM) | 25 µg/mL (≈ 62.6 µM) | 12.5 µg/mL (≈ 31.3 µM) | 12.5 µg/mL (≈ 31.3 µM) | ≥ 100 µg/mL | 25 µg/mL (≈ 62.6 µM) | 68% | 25 µg/mL (≈ 62.6 µM) | Active | inactive |  |  |  | 
C=CCN1C(=O)/C(=C/c2ccc(-c3ccc(C(=O)O)cc3)o2)SC1=S | ≥ 100 µg/mL | ≥ 100 µg/mL | >= 100 ug ml-1 | 3.13 µg/mL (≈ 8.43 µM) | 3.13 µg/mL (≈ 8.43 µM) | 6.25 µg/mL (≈ 16.8 µM) | 12.5 µg/mL (≈ 33.7 µM) | 3.13 µg/mL (≈ 8.43 µM) | ≥ 100 µg/mL | ≥ 100 µg/mL | 98% | 3.13 µg/mL (≈ 8.43 µM) | Active | inactive |  |  |  | 
O=C(O)c1ccc(/C=C2\SC(=S)N(Cc3ccco3)C2=O)cc1 |  |  |  | ≥ 100 µg/mL |  |  | ≥ 100 µg/mL |  |  |  | 5% |  |  |  | 87 µM |  |  | 
C=CCN1C(=O)/C(=C/c2ccc(-c3cccc(C(=O)O)c3)o2)SC1=S | 12.5 µg/mL (≈ 33.7 µM) | 12.5 µg/mL (≈ 33.7 µM) | >= 100 ug ml-1 | 3.13 µg/mL (≈ 8.43 µM) | 6.25 µg/mL (≈ 16.8 µM) | 25 µg/mL (≈ 67.3 µM) | 6.25 µg/mL (≈ 16.8 µM) | 25 µg/mL (≈ 67.3 µM) | 50 µg/mL (≈ 135 µM) | 25 µg/mL (≈ 67.3 µM) | 97% | 12.5 µg/mL (≈ 33.7 µM) | Active | inactive |  |  |  | 
C=CCN1C(=O)/C(=C/c2cccc(-c3cccc(C(=O)O)c3)c2)SC1=S | ≥ 100 µg/mL | 12.5 µg/mL (≈ 32.8 µM) | >= 100 ug ml-1 | 25 µg/mL (≈ 65.5 µM) | 12.5 µg/mL (≈ 32.8 µM) | 50 µg/mL (≈ 131 µM) | ≥ 100 µg/mL | 50 µg/mL (≈ 131 µM) | ≥ 100 µg/mL | 25 µg/mL (≈ 65.5 µM) | 26% | 25 µg/mL (≈ 65.5 µM) |  |  |  |  |  | 
C=CCN1C(=O)/C(=C/c2ccc(-c3ccc(C(=O)NO)cc3)o2)SC1=S | ≥ 100 µg/mL | ≥ 100 µg/mL | >= 100 ug ml-1 | ≥ 100 µg/mL | 50 µg/mL (≈ 129 µM) |  | 25 µg/mL (≈ 64.7 µM) |  | 25 µg/mL (≈ 64.7 µM) | ≥ 100 µg/mL | 100% | ≥ 100 µg/mL |  |  |  |  |  | 
C=CCN1C(=O)/C(=C/c2cc(C)n(CC)c2C)SC1=S |  |  |  | ≥ 100 µg/mL |  |  | ≥ 100 µg/mL |  |  |  | 5% |  |  |  | ≥ 100 µM |  |  | 
C=CCN1C(=O)/C(=C/c2ccc(-c3ccccc3)o2)SC1=S | ≥ 100 µg/mL | ≥ 100 µg/mL | >= 100 ug ml-1 | ≥ 100 µg/mL | 0.78 µg/mL (≈ 2.38 µM) |  | 3.13 µg/mL (≈ 9.56 µM) |  | ≥ 100 µg/mL | ≥ 100 µg/mL | 46% | ≥ 100 µg/mL |  |  |  |  |  | 
C=CCN1C(=O)/C(=C/c2cccc(C(=O)O)c2)SC1=S |  |  |  | ≥ 100 µg/mL |  |  | ≥ 100 µg/mL |  |  |  |  |  |  |  | ≥ 100 µM |  |  | 
